≈ marks a conversion by molar mass, not a printed value.
Legend:
[1] = system: cytosolic AcCoA metabolism (UDP-GlcNAc); test: 13C2-acetate labeling of UDP-GlcNAc in cells; assay type: cell-based
Outline: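 Cells grown 24 h in serum-like modified Eagle's medium (SMEM) with 0.1 mM uniformly labeled 13C2-acetate. Conditions were normoxia with 10% dialyzed FBS (N10) or 1% O2 hypoxia with 1% dialyzed FBS (H1). Vehicle or test compound present. Cells washed in ice-cold PBS and extracted with methanol/acetonitrile/water (5:3:2) at 4°C for 5 min. Cleared extracts analysed by HILIC LC-MS on a Q Exactive HF-X.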

[2] = system: Brpkp110 cells; test: 13C2-acetate labeling of palmitate in Brpkp110 cells; assay type: cell-based, mouse; settings: Brpkp110, N10 and H1, 24 hr, 100 μM 13C2-acetate
Outline: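 Cells labeled 24 h with 100 μM 13C2-acetate in SMEM under N10 (normoxia, 10% dialyzed FBS) or H1 (1% O2, 1% dialyzed FBS). Vehicle or test compound present; for BT474 in H1, a 10-fold dilution series. Lipids extracted with methanol/chloroform/PBS, saponified in 0.3 M KOH/90% methanol at 70°C for 1 h, then hexane-extracted. Palmitate labeling read by C18 reverse-phase LC-MS. n = 3, mean ± S.D.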

[3] = system: MDA-MB-468 tumors; test: MDA-MB-468 tumor xenograft growth; assay type: in vivo, mouse; settings: MDA-MB-468 (ACSS2 high), 100 mpk daily PO
Outline: (§1)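 Female NSG mice, 5–6 weeks old, received subcutaneous PBS:Matrigel grafts: BT474 at 1×10^6 (with a 60-day 17β-estradiol pellet at the neck), MDA-MB-468 at 5×10^6, or WHIM12 PDX cells at 2×10^6. Once tumors established, mice were randomized to daily IP or oral gavage. Arms: vehicle (10% DMSO, 20% solutol, 70% water with 0.5% Tween20) or 100 mg/kg test compound. Calipers thrice weekly; volume (L × W²)/2.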

[4] = system: Brpkp110 cells; test: 13C6-glucose dependent palmitate synthesis in Brpkp110 cells; assay type: cell-based, mouse; settings: Brpkp110, normoxia, 10% dialyzed FBS
Outline: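 Cells grown 4 h under normoxia in SMEM with 10% dialyzed FBS and 5.5 mM uniformly labeled 13C6-glucose. Lipids extracted with methanol/chloroform/PBS and saponified in 0.3 M KOH in 90% methanol at 70°C for 1 h. Fatty acids recovered into hexane and palmitate labeling measured by C18 reverse-phase LC-MS.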

[5] = system: BT474 tumors; test: BT474 tumor xenograft growth; assay type: in vivo, mouse; settings: BT474, 100 mpk daily IP
Outline: as §1

[6] = system: SKBr3 cells; test: Growth of SKBr3 cells; assay type: cell-based, human; settings: SKBr3, 10 μM, 72 hours, H1 conditions, 200 μM sodium acetate
[7] = system: SKBr3 cells; test: 13C2-acetate labeling of palmitate in SKBr3 cells; assay type: cell-based, human; settings: SKBr3, 100 μM 13C2-acetate, 24 hr, N10 and H1 conditions
Outline: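 SKBr3 cells were grown 24 h in serum-like modified Eagle's medium with 100 μM 13C2-acetate, either in N10 (normoxia, 10% dialyzed FBS) or H1 (1% O2, 1% dialyzed FBS), with vehicle or test compound. Lipids were extracted with methanol/chloroform/PBS, saponified in 0.3 M KOH in 90% methanol at 70°C for 1 h, then hexane-extracted. Palmitate labeling was measured by C18 LC-MS; mean ± S.D., n = 3.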

[8] = molecular target: recombinant human ACSS2 (Homo sapiens, UniProt Q9NR19); test: TranScreener AMP biochemical assay of ACSS2 activity; settings: ratio of IC50 values
Outline: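 Recombinant human ACSS2 at 3 nM in 30 mM HEPES pH 7.4, 140 mM NaCl, 2 mM MgCl2, 2 mM DTT, 0.005% Brij35. Test compound serially diluted in DMSO. Final substrates: 5 mM acetate, 50 μM ATP, 5 μM CoA; 120 min incubation. AMP detected by Tb-anti-AMP antibody/tracer TR-FRET after 30 min. Percent inhibition normalized to no-enzyme (100%) and DMSO (0%) wells; IC50 curves fitted from replicates.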

[9] = Human liver microsomal stability; assay type: in vitro ADME; settings: 0.5 μM compound, 0.5 mg/mL microsomes; compared with VY-3-249
Outline: (§2)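 Incubations: 0.5 μM compound, 0.5 mg/mL liver microsomes, NADPH-regenerating system, potassium phosphate pH 7.4. Timed aliquots quenched in acetonitrile with internal standard; no-cofactor controls run. LC-MS/MS analyte/internal-standard peak-area ratios. Elimination constant fitted by nonlinear regression; t1/2 from k = 0.693/t1/2. CLint scaled with 48 (mouse) or 39.7 (human) mg protein/g liver. n = 1.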

[10] = system: A7C11 tumors; test: A7C11 tumor growth in mice; assay type: in vivo, mouse; settings: A7C11 (ACSS2 low) tumors
Outline: (§3)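 Parental or CRISPR-Cas9 sgAcss2 cells (lentiviral, blasticidin-selected pools) implanted subcutaneously into 5–6-week-old female NSG mice in PBS:Matrigel: A7C11 at 5×10^5, Brpkp110 at 5×10^5. Calipers read tumors three times weekly. Volume = (L × W²)/2, L being the longer measurement; not blinded.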

[11] = system: sgACSS2 Brpkp110 tumors; test: sgACSS2 Brpkp110 tumor growth in mice; assay type: in vivo, mouse; settings: sgACSS2 Brpkp110 (ACSS2 knockout) tumors
Outline: as §3

[12] = Mouse liver microsomal stability; assay type: in vitro ADME; settings: 0.5 μM compound, 0.5 mg/mL microsomes; compared with VY-3-249
Outline: as §2

[13] = system: BT474 cells; test: Growth of BT474 cells; assay type: cell-based, human; settings: BT474, 10 μM, 72 hours, H1 conditions, 200 μM sodium acetate
[14] = Water solubility in PBS; assay type: physicochemical; settings: PBS buffer, pH 7.4
Outline: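 10 mg test compound in 1 mL PBS pH 7.4, sonicated 30 min, vortexed 30 min at low speed, then left 16–24 h at room temperature. Filtered (0.22 μm) and 10-fold serially diluted in triplicate in ACN:water (1:1). Internal standard added; LC-MS/MS quantitation against a five-standard calibration curve.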

recombinant human ACSS2, sequence (Q9NR19 whole entry): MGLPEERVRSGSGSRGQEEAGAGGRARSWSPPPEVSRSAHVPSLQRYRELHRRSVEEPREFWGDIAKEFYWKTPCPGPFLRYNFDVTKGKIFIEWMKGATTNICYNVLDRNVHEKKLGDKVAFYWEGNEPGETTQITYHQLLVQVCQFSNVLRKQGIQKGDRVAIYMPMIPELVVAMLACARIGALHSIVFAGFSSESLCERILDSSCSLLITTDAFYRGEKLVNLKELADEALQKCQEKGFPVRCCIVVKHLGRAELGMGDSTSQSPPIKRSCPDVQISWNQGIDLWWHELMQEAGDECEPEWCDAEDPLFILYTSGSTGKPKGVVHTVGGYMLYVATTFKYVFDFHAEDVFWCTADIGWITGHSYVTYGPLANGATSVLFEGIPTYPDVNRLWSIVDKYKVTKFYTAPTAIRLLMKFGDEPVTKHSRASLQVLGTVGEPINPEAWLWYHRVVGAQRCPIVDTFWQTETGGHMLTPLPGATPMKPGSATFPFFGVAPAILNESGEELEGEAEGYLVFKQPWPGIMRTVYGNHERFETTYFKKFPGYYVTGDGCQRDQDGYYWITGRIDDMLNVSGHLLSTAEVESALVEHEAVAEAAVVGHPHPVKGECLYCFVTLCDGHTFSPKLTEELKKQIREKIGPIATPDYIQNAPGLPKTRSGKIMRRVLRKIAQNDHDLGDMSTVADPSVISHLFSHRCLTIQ

CCn1c(C(O)(c2ccccc2)c2ccccc2)nc2ccc(C(=O)NC[C@@H](C)O)cc21 [VY-3-135, (R)-1-ethyl-2-(hydroxydiphenylmethyl)-N-(2-hydroxypropyl)-1H-benzo[d]imidazole-6-carboxamide]
incorporation of 13C2-acetate into UDP-GlcNAc [1]: blocked incorporation
acetate dependent labeling of palmitate by 13C2-acetate [2]: efficiently blocked
tumor growth [3]: repressed
13C6-glucose dependent palmitate synthesis [4]: did not affect
tumor regression by the end of the regimen ([5]; n = 5 mice per group): two of the tumors in VY-3-135 treated group were not palpable by the end of the regimen, with one tumor fully regressing
tumor growth ([5]; two weeks of treatment): completely abrogated tumor growth
cell growth [6]: modest growth inhibition
fatty acid (palmitate) synthesis from 13C2-acetate [7]: completely blocked fatty acid synthesis from acetate
potency relative to VY-3-249 [8]: ~30 fold
stability in human liver microsomal assay [9]: superior stability
tumor growth [10]: but not WHIM12 and A7C11 tumors
tumor growth [11]: no further effect on tumor growth
stability in mouse liver microsomal assay [12]: superior stability
cell growth [13]: modest growth inhibition
solubility [14]: 21.7 µM (≈ 9.32 µg/mL)

Source: PMC8026699 (Cancer research, 2021)
